GPR7 antag: antagonists of human GPR7 (neuropeptides B/W receptor 1); inhibition, % at 4.4 µM; 290,000 tested, 1.1% active; P48145; GPR7-expressing cells, fluorescence antagonist assay; in the data active = inhibition above about 16%, passing the limit was not always enough;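 note: cells stimulated with the agonist NPW; 0% = agonist with vehicle and 100% = vehicle without agonist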
Target sequence (P48145 whole entry, looked up): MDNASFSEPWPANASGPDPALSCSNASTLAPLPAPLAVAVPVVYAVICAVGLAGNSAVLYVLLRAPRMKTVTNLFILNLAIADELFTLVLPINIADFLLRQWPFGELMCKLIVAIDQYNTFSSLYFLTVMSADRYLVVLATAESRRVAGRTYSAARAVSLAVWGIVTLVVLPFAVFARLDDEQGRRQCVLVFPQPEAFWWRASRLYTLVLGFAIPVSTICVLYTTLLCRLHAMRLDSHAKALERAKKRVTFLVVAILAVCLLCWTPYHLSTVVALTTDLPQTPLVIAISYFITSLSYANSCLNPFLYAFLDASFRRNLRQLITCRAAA
OX1R antag-1: OX1R (human) antagonism | O43613 | OX1R-expressing cells, FRET antagonist read-out | inhibition, % at 6.6 µM | 330,000 tested, 1.8% active | AID 485270; in the data active = inhibition mostly above about 38%, no sharp cut-off; inactive = mostly below about 40%;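 note: 0% = agonist challenge alone and 100% = reference antagonist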
TAAR1 agonist: agonists of human TAAR1; Q96RJ0; CHO RD-HGA16 TAAR1, Fluo-8 calcium fluorescence; vehicle wells 0%, saturating PEA agonist 100%; activation, % at 3 µM; 360,000 tested, 0.99% active;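 active = activation above the mean activation of all test compounds in the run plus 3 SD, cut at about 38% in these data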
Target sequence (Q96RJ0 whole entry, looked up): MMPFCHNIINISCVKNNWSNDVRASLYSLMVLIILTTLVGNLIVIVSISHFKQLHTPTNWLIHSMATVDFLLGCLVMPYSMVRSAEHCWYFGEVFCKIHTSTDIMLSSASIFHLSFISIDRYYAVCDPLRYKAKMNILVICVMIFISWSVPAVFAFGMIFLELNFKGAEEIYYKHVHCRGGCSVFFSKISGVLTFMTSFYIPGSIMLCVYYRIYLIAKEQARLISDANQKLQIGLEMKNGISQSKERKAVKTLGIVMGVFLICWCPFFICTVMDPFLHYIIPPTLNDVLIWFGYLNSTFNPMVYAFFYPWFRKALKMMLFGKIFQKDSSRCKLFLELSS
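System: CHO RD-HGA16 cells carrying human TAAR1 plus Gα16; Incubation: 17-24 h seeding, 75 min 37 °C dye, 30 min RT; Measured by: Fluo-8 fluorescence, 5 s baseline then 140 s kinetic read; Control set: DMSO and PEA EC100; Replication: single well for each compound.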
TAAR1 antag: antagonists of human TAAR1. Q96RJ0. CHO RD-HGA16 TAAR1, Fluo-8 calcium fluorescence, antagonist. inhibition, % at 3 µM. 360,000 tested, 1.5% active. AID 624466;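 active = inhibition above a per-plate cutoff, the mean inhibition of test compounds on that plate plus 3 SD, cut at about 49% in these data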;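 note: 0% = DMSO plus EC80 beta-PEA response and 100% = DMSO alone without agonist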
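Test system – hTAAR1-expressing CHO RD-HGA16 cells, Gα16-coupled · Reagent – β-PEA at EC80 concentration, post-compound challenge · Compound dosing – 3 µM, single point · Timing – 140 s kinetic read after compound, 140 s after agonist · Detection – Fluo-8 intracellular calcium dye fluorescence, real-time kinetic reads · Control set – DMSO and EC80 PEA controls · Repeats – n of 1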
OX1R antag-2: human HCRTR1 antagonism; CHO/OX1R cells, Fluo-8 calcium fluorescence, orexin A; inhibition, % at 5 µM; 330,000 tested, 0.43% active; AID 434989;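 active = inhibition above its plate's threshold, mean inhibition of all tested compounds on the plate plus 3 SD, cut at about 37% in these data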;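 note: 0% = orexin A challenge wells and 100% = SB-334867-A antagonist wells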
CHO parental Ca: counter-screen: ATP calcium response change in parental CHO cells; parental CHO-K1, ATP-induced calcium, Fluo-8 fluorescence; inhibition, % at 5.6 µM; 330,000 tested, 0.63% active; AID 463079;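 active = inhibition above that plate's mean sample inhibition plus 3 SD, cut at about 26% in these data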;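 note: 0% = ATP-challenged DMSO wells and 100% = DMSO wells without ATP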
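test system = CHO parental line | reagent = ATP stimulus | measured by = intracellular calcium via Fluo-8 no-wash fluorescent dye | control set = ATP and no-ATP DMSO wells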
OX1R HTRF confirm: confirmation of human orexin 1 receptor antagonists, HTRF format; shares compounds with OX1R antag-1; inhibition, % at 6.6 µM; 1,800 tested, 49% active; AID 492964; OX1R-expressing cells, HTRF antagonist assay; in the data active = inhibition above about 55%;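 note: CHO cells expressing OX1R stimulated with orexin A at about EC80; 0% = agonist challenge alone and 100% = reference antagonist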
CHO-K1 HTRF cnt: counter-screen: parental CHO-K1 HTRF response; 1,800 tested, 48% active; inhibition, % at 6.6 µM; parental CHO-K1 cells, HTRF counterscreen; shares compounds with OX1R antag-1; AID 493232; in the data active = inhibition above about 17%;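 note: 0% = agonist challenge with vehicle and 100% = vehicle alone without agonist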
Numbers without * were called inactive; / = no result given. Compounds with a hit are over-represented: about 4.6% of the library has one in this group of screens.

SMILES	GPR7 antag	OX1R antag-1	TAAR1 agonist	TAAR1 antag	OX1R antag-2	CHO parental Ca	OX1R HTRF confirm	CHO-K1 HTRF cnt
CCN(CC)c1ccc2c(C)c(Cl)c(=O)oc2c1	-1	16	7	14	-22	-19	/	/
CCN1CCN(C(=O)Cn2ncc3c2-c2ccccc2OC3)CC1	-5	4	5	-8	-22	-4	/	/
C/C=N/NC(=O)c1cc(Br)ccc1O	-8	77*	13	-14	-2	-2	21	3
CN(C)C(=O)c1ccc2c(c1[N+](=O)[O-])C(=O)c1ccccc1C2=O	-7	93*	3	-1	-9	-6	58*	55*
COc1ccc(/C=N/NC(=O)Nc2cccc3nsnc23)cc1OC	10	82*	7	10	19	-13	67*	-5
O=C(Oc1ccc(Br)cc1C(=S)N1CCCCC1)c1cc([N+](=O)[O-])cc([N+](=O)[O-])c1	2	130*	/	/	-19	-6	73*	70*
Cc1cc(C)cc(C(O)c2ncc(-c3ccc(C(F)(F)F)cc3)[nH]2)c1 (configuration not stated)	/	/	10	-1	/	/	/	/
COC(=O)c1cc(=O)c2c(C)nc(C(Cl)(Cl)Cl)nc2[nH]1	-6	79*	8	-17	-7	-8	46	15
COc1ccc([C@H]2CC(=O)C[C@@H](CCn3cc(-c4ccc(F)cc4)nn3)O2)cc1	/	/	3	-21	/	/	/	/
Cn1c(=O)c2c(nc(N3CCCCCC3)n2CC(O)COc2ccccc2)n(C)c1=O (configuration not stated)	-6	23	7	13	-13	-7	/	/
O=C(CN1C(=O)c2ccc([N+](=O)[O-])cc2C1=O)NCc1ccco1	-4	88*	0	9	-11	-1	46	53*
COc1ccc(C(=O)COc2ccc(F)cc2)c(O)c1C	-12	20	/	/	-19	-3	/	/
CCOC(=O)/C(=C\Nc1ccc(OCc2ccccc2)cc1)NC(=O)c1ccccc1	/	/	2	-4	/	/	/	/
COc1ccc(/C=C2\Oc3ccccc3C2=O)cc1	/	22	13	0	1	-10	/	/
C=CCn1c(=N)c(C(=O)NCCCOC)cc2c(=O)n3ccccc3nc21	-11	137*	2	-19	15	-16	56*	83*
CC(C)(C)C(=O)O/N=C(\N)c1ccc([N+](=O)[O-])s1	-5	19	17	3	-2	-4	/	/
CCCS(=O)(=O)N1CCN(c2cc3c(cc2[N+](=O)[O-])n(C)c(=O)n3C)CC1	-8	78*	8	11	-5	2	33	49*
Cc1cc(/C=C2\SC(=O)NC2=O)c(C)n1-c1ccc(N(C)C)cc1	-15	24	-3	17	-15	-7	/	/
COc1ccc(C(=O)c2ccccc2)c2c(O)ccc(C(=O)c3ccccc3)c12	-5	104*	13	11	18	6	60*	6
COc1cc2sc3ccc(-c4ccc(N(C)C)nc4)cc3c(=O)c2cc1OC	/	80*	4	-14	-6	-18	65*	17
Nc1c(Cl)ncnc1N/N=C/c1cccnc1	-12	84*	1	-21	-11	0	24	31*
N#C/C(=N\Nc1ccc(S(=O)(=O)N2CCc3ccccc32)cc1)C(N)=S	-16	106*	11	22	-4	7	41	21*
CCn1c(N2CCN(S(=O)(=O)c3ccccc3C(F)(F)F)CC2)nc2ccccc21	-14	17	24	42	-12	-2	/	/
CC(O)(c1cccc(F)c1)c1nc(-c2cnc3ccccc3c2)cs1 (configuration not stated)	/	/	1	2	/	/	/	/
COc1ccc(N2CCN(C(=O)COC(=O)CNC(=O)c3ccccc3)CC2)cc1	5	8	5	-23	-7	-1	/	/
SMILES	GPR7 antag	OX1R antag-1	TAAR1 agonist	TAAR1 antag	OX1R antag-2	CHO parental Ca	OX1R HTRF confirm	CHO-K1 HTRF cnt
COC(=O)c1cc(C(=O)OCC(=O)N(C)C2CCS(=O)(=O)C2)cc([N+](=O)[O-])c1 (configuration not stated)	-9	120*	1	-11	-8	-12	88*	70*
Cc1ccc(C(=O)N/C(=C/c2ccc(-c3cccc([N+](=O)[O-])c3)o2)C(=O)NC(C)(C)C)cc1	-3	85*	3	34	3	-20	69*	14
NC(=O)c1cc(N)ccc1N1CCCC1	-16	87*	1	5	-12	-8	54	19*
CCC(C)CCN1C(Nc2ccccc2)=NC[C@@H]1CC(C)C (some centres not stated)	27	16	5	16	-8	-18	/	/
COc1ccc([C@@H]2CC=C(C(=O)O)[C@H](c3cccc(Cl)c3)N2S(=O)(=O)c2ccc(C)cc2)cc1OC	/	77*	12	-9	13	-8	84*	-1
COCCN1C[C@@H](CO)O[C@@H](n2cnc3c(NC4CCCC4)ncnc32)C1	/	/	3	-19	/	/	/	/
COC(=O)C1(S(=O)(=O)c2cccc3nsnc23)CC1	-12	106*	3	-9	-21	-13	35	36*
COc1cc(/C=N/NC(=O)c2ccc(F)cc2)ccc1OC(=O)c1ccco1	5	5	3	2	-15	-14	/	/
Cc1cc(-n2c(=O)c(C#N)cc3c(=O)n4ccccc4nc32)no1	-6	128*	1	-7	-17	-8	46	75*
O=C(CSc1nc2[nH]ncc2c(=O)[nH]1)NCc1ccccc1	-3	7	-1	-4	-8	-6	/	/
O=[N+]([O-])c1cccc(/C=N/n2cnnc2)c1	-8	77*	0	-17	-5	0	26	31*
COc1ccc2nc(NC(=O)C3CCCN3S(=O)(=O)c3ccc(C)cc3)sc2c1 (configuration not stated)	-22	80*	3	-11	11	-7	50	7
O=[N+]([O-])c1ccc(CSc2ccccn2)cc1	2	2	-1	4	-5	-6	/	/
NC(=O)C1CCN(C(=O)c2ccc3c(c2)S(=O)(=O)c2ccccc2C3=O)CC1	-14	88*	1	-13	-10	-6	60*	70*
CCn1c(/C=C2/C(=O)N(C)c3ccccc32)nc2ccccc2c1=O	-4	86*	14	22	-15	-21	28	8
O=C(Nc1ccccc1O)c1ccc2c(c1)C(=O)N(c1ccccc1)C2=O	13	/	3	-17	/	/	/	/
